Only some compounds are listed: those with a hit (about 1.5% of all), similar ones and a draw of the others.
DNMT1 block: human DNMT1 methyltransferase inhibitors, primary screen, biochemical, molecular beacon, fluorescence, HinP1I cleavage, uHTS | 360,000 compounds, 0.83% hits | inhibition (reported as % activation of signal), % at 10 µM | DNA (cytosine-5)-methyltransferase 1 (Homo sapiens), P26358 | AID 588458, 2011
HCV NS3 hel inh: inhibitors of HCV NS3 helicase, primary screen, biochemical, Cy5 molecular beacon fluorescence; inhibition, % at 10.9 µM; Hepatitis C virus NS3 helicase; AID 1800, 2009; 290,000 compounds, 0.56% hits; NS3 helicase DNA unwinding;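 active = inhibition above the mean of all tested compounds plus 3 SD, set per campaign, cut at about 35% in these data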;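 also: 0% = DMSO wells and 100% = thioflavine S control wells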
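Material: hepatitis C virus NS3 helicase domain fragment enzyme; measured by: Cy5 fluorescence, 0 and 60 min reads; control set: DMSO and thioflavine S; incubation: 60 min unwinding reaction at 25 °C after ATP addition; read-out basis: % inhibition from 60/0 min fluorescence ratio, DMSO 0%, thioflavine S 100%; repeats: singlicate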
Casp6 inh: human caspase-6 inhibitors, primary screen, biochemical, VEID-R110 fluorescence, single point, set 2 | purified caspase-6, Z-VEID-R110 cleavage fluorescence | inhibition, % at 12.5 µM | 350,000 compounds, 0.53% hits;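 active = mean inhibition across replicates at least about 35%, with every replicate also reaching that limit, limit read from the data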;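 also: 0% = median of neutral control wells and 100% = no fluorescence left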
Target sequence (P55212 24-179 limits assumed): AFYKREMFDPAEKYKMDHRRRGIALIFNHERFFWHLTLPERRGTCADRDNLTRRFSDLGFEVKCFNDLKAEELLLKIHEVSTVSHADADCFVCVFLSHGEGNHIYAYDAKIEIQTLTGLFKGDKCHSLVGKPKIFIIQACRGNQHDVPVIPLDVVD
Target sequence (P55212 194-293 limits assumed): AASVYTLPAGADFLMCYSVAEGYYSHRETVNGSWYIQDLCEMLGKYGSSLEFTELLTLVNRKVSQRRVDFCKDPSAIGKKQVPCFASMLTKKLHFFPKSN
NSD2 inh: NSD2 histone methyltransferase inhibitors, primary screen, biochemical, AlphaScreen, single concentration, set 2; AID 743445, 2014; Histone-lysine N-methyltransferase NSD2 (Homo sapiens), O96028; 310,000 compounds, 0.54% hits; NSD2 peptide methylation, 120 min; inhibition, % at 12.5 µM
Alpha artifact: AlphaScreen signal interference with preloaded methylated product, dose response, artefact control for NSD2 inhibitor project, biochemical, cherry-picked samples | 1,500 compounds, 9.4% hits | AC35, µM (series often up to 10 µM), for inactives: at the highest dose activity change, negative = signal loss | AlphaScreen artifact counterscreen, preloaded methylated H4 peptide | AID 1053174, 2014 | shares compounds with NSD2 inh; call rule not given here
Active calls of the source: *. Rule as the data show it, unless noted: active = inhibition above about 50%; inactive = the rest.

What do the screens show for `Cc1cccc(NC(=O)CCN2CCCCC2)c1`?
DNMT1 block: 1; HCV NS3 hel inh: 4; Casp6 inh: -2; NSD2 inh: 66*; Alpha artifact: -5%

How did O=C(CN1CCOCC1)N[C@H]1CC[C@H](CCNC(=O)C2CCC2)O[C@H]1CO do in these assays?
Casp6 inh: -1

Results for Cc1[nH][nH]c(=O)c1C(c1ccc(-c2ccc(Cl)c(C(=O)O)c2)o1)c1c(C)[nH][nH]c1=O ?
DNMT1 block: 29; HCV NS3 hel inh: 6; NSD2 inh: 131*; Alpha artifact: 2%

What do the screens show for `COCCOC(=O)C1=C(C)NC(C)=C(C(=O)OC(C)C)C1c1cccc([N+](=O)[O-])c1` (stereo not drawn)?
DNMT1 block: -1; HCV NS3 hel inh: -19; NSD2 inh: 75*; Alpha artifact: -3%

How did CC1CCN(C(=O)CN(Cc2ccc(Cl)cc2)S(C)(=O)=O)CC1 do in these assays?
DNMT1 block: -3; HCV NS3 hel inh: -4; Casp6 inh: 2; NSD2 inh: 62*; Alpha artifact: -8%

What do the screens show for `O=C1C(Cl)=C(NCCc2ccccc2)C(=O)c2ccccc21`?
DNMT1 block: 47; Casp6 inh: 44*; NSD2 inh: 81*; Alpha artifact: -18%

How did O=[N+]([O-])c1ccc2nc(NS(=O)(=O)c3ccccc3[N+](=O)[O-])sc2c1 do in these assays?
DNMT1 block: -2; HCV NS3 hel inh: 0; Casp6 inh: 6; NSD2 inh: 4

Results for CC(C)(C)c1cc[n+](C2=C([O-])c3ccccc3C(=O)/C2=N\S(=O)(=O)c2ccccc2)cc1 ?
DNMT1 block: 0; HCV NS3 hel inh: 0; Casp6 inh: 7; NSD2 inh: 63*; Alpha artifact: -3%

Results for COc1cccc(-c2ccc3c(c2)[C@@H]2[C@@H](CCN2C(=O)c2cnccn2)[C@@H](CO)N3)c1 ?
Casp6 inh: -1

What do the screens show for `O=C(Cc1ccccn1)N1CC(=O)N2[C@@H](CO)[C@@H](c3ccc(-c4ccc(F)cc4)cc3)[C@@H]2C1`?
Casp6 inh: 0

Results for COc1cc(-c2nnn(Cc3ccccc3C)n2)cc(OC)c1OC ?
DNMT1 block: -1; HCV NS3 hel inh: -8; Casp6 inh: 0; NSD2 inh: 54*; Alpha artifact: -1%

What do the screens show for `O=C(O)c1cccc(NC2=C(Cl)C(=O)c3ccccc3C2=O)c1`?
DNMT1 block: -11; HCV NS3 hel inh: 3; Casp6 inh: 25; NSD2 inh: 99*; Alpha artifact: -4%

Results for O=C(C[C@H]1CC[C@@H]2[C@H](COC[C@H](O)CN2C(=O)c2ccccc2)O1)Nc1ccccc1 ?
Casp6 inh: 1

What do the screens show for `CO[C@@H]1CN(C)C(=O)c2cc(NC(=O)Cc3ccccc3)ccc2OC[C@H](C)N(C(C)=O)C[C@@H]1C`?
Casp6 inh: 1

Results for CCc1ccc(NC(=O)c2cc(-c3ccc4c(c3)OCO4)on2)cc1 ?
DNMT1 block: 13; HCV NS3 hel inh: 5; Casp6 inh: -2; NSD2 inh: 87*; Alpha artifact: 1%

What do the screens show for `COc1ccc(NS(=O)(=O)c2cccc(C(=O)N3CCCCCC3)c2)cc1`?
DNMT1 block: -6; Casp6 inh: -155; NSD2 inh: 64*; Alpha artifact: -5%

How did O=C(C[C@@H]1CC[C@@H](NS(=O)(=O)c2ccccc2)[C@H](CO)O1)N1CCN(c2ccccc2)CC1 do in these assays?
Casp6 inh: -1

Results for CC(C)(C)OC(=O)CN1C(=O)S/C(=C\c2ccc(-c3cccc(C(=O)O)c3)o2)C1=O ?
HCV NS3 hel inh: -39

What do the screens show for `CCN(CC)Cc1cc(O)c(CN(CC)CC)cc1O`?
DNMT1 block: 9; HCV NS3 hel inh: 17; Casp6 inh: 19; NSD2 inh: 100*; Alpha artifact: 1%

What do the screens show for `CC(C)(C)c1[nH]nc2c1C(c1ccoc1)C(C#N)=C(N)O2` (stereo not drawn)?
DNMT1 block: -7; HCV NS3 hel inh: -3; NSD2 inh: 76*; Alpha artifact: -2%

How did Fc1cccc(NCCc2c[nH]c3ccccc23)n1 do in these assays?
DNMT1 block: -4; HCV NS3 hel inh: -10; Casp6 inh: 2; NSD2 inh: 2

What do the screens show for `C=CCn1c(-c2ccc(OC)cc2)nc2ccccc21`?
DNMT1 block: 1; HCV NS3 hel inh: -8; NSD2 inh: -3

Results for CC(C)n1c(NCc2nc3ccccc3n2C)nc2ccccc21 ?
DNMT1 block: -3; HCV NS3 hel inh: -7; NSD2 inh: 120*; Alpha artifact: 5%

What do the screens show for `O=C(Cc1ccc(Cl)cc1)Nc1ncc([N+](=O)[O-])s1`?
DNMT1 block: -2; HCV NS3 hel inh: -1; Casp6 inh: 0; NSD2 inh: 3

How did CCCC(=O)Nc1ccc2c(c1)OC[C@@H](C)N(C(=O)c1ccncc1)C[C@H](C)[C@@H](OC)CN(C)C2=O do in these assays?
Casp6 inh: 1

How did CCCN(C)C[C@@H]1OCCCC[C@H](C)Oc2ccc(NC(=O)NC3CCCCC3)cc2C(=O)N([C@@H](C)CO)C[C@@H]1C do in these assays?
Casp6 inh: 1

Results for C[C@H](CO)N1C[C@H](C)[C@@H](CN(C)Cc2cncnc2)Oc2ncc(/C=C/c3ccccc3)cc2C1=O ?
Casp6 inh: 1

What do the screens show for `Cc1ccc(S(=O)(=O)N[C@H]2CC[C@@H](CCn3cc(-c4cccc(F)c4)nn3)O[C@H]2CO)cc1`?
Casp6 inh: 1

What do the screens show for `COc1cc2[nH]c(Cl)c([N+](=O)[O-])c2cc1OC`?
DNMT1 block: -12; HCV NS3 hel inh: 3; Casp6 inh: 49*; NSD2 inh: 95*; Alpha artifact: -4%

What do the screens show for `CCOC(=O)c1sc(NC(=O)Nc2ccccc2F)nc1C`?
DNMT1 block: 4; HCV NS3 hel inh: -11; NSD2 inh: -2

What do the screens show for `COc1ccc2nc(C)cc(SCC(=O)N/N=C/c3ccc(O)c(O)c3)c2c1`?
DNMT1 block: 10; HCV NS3 hel inh: -17; Casp6 inh: 8; NSD2 inh: 66*; Alpha artifact: -13%

What do the screens show for `Cc1ccc(NC(=S)N2CCC(NC(=O)c3ccc(F)cc3)CC2)cc1`?
DNMT1 block: 2; HCV NS3 hel inh: 13; Casp6 inh: 0; NSD2 inh: 61*; Alpha artifact: -1%

How did COc1cc2sc(C)nc2c2ccccc12 do in these assays?
DNMT1 block: -6; HCV NS3 hel inh: -14; Casp6 inh: 40*; NSD2 inh: 64*; Alpha artifact: -1%

Results for O=C(Nc1ccccc1C(=O)O)c1cncc(Br)c1 ?
DNMT1 block: 4; HCV NS3 hel inh: 7; NSD2 inh: 68*; Alpha artifact: -10%
